Data: ChEMBL document CHEMBL1145431, “Improved anti-osteoporosis potency and reduced endometrial membrane hyperplasia during hormone replacement therapy with estrogen-RGD peptide conjugates” (2007)
Where a SMILES comes first, the peptide text is derived from it. The star is where a group is joined. Succinyl(O17-estradiol) = C[C@]12CC[C@@H]3c4ccc(O)cc4CC[C@H]3[C@@H]1CC[C@@H]2OC(=O)CCC(=O)*

How the values were obtained:
Mus musculus [1] = test: Effect on uterus weight in ovariectomized mouse at 0.1103 mmol/kg, ip once daily for 4 weeks; type: functional
Summary of the method: (§1)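 Female Kuiming mice (7 weeks old, 30.7 ± 3.1 g), abdominal OVX under pentobarbital (40.0 mg/kg i.p.). From day 5 after surgery, i.p. injection once daily for 4 weeks, compound in aqueous 0.5% CMC prepared just before use. The day after the last dose, mice were anesthetized and killed, and lungs, livers, spleens and uteri were removed and weighed directly. n = 12, ANOVA, p < 0.05.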

Mus musculus [2] = test: Effect on serum phosphorus level in ovariectomized mouse at 0.1103 mmol/kg, ip once daily for 4 weeks; type: functional
Summary of the method: (§2)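 OVX Kuiming mice dosed i.p. daily for 4 weeks in 0.5% CMC. Blood taken retro-orbitally on the day after the last dose, stood 30 min, spun at 3000 g for 20 min, serum stored at -20 °C. Calcium by o-methylphenolphthalein complexone, phosphorus by molybdenum blue, ALP by activity with disodium phenylphosphate substrate.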

Mus musculus [3] = test: Effect on liver weight in mouse at 0.1103 mmol/kg, po; type: functional
Summary of the method: (§3)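 Female Kuiming mice (7 weeks old, 30.7 ± 3.1 g) under abdominal OVX, sham group abdominorotomy only. From day 5 after surgery, dosed orally once daily for 4 weeks at 110.3 × 10-3 mmol/kg in 0.5% CMC (0.2 mL), vehicle group CMC alone. Blood drawn retro-orbitally, then left femur and organs removed under pentobarbital (40.0 mg/kg, i.p.).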

Mus musculus [4] = test: Effect on uterus weight in mouse at 0.1103 mmol/kg, po; type: functional
Mus musculus [5] = test: Effect on dry weight of femurs in ovariectomized mouse at 0.1103 mmol/kg, ip once daily for 4 weeks; type: functional, Femur
Summary of the method: (§4)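 Female Kuiming mice (7 weeks, 30.7 ± 3.1 g) ovariectomized, sham group abdominorotomy. From day 5, i.p. once daily for 4 weeks at 110.3 × 10-3 mmol/kg in 0.5% CMC. Left femur cleaned, length measured, defatted in chloroform-methanol (2:1, 2 × 3 h), dried 120 °C 6 h for dry weight, ashed 800 °C 8 h. Mineral content = ash/dry weight. Ash dissolved in 6 N HCl and diluted. Ca by o-methylphenolphthalein complexone, P by molybdenum blue. Lungs and livers weighed directly.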

Mus musculus [6] = test: Effect on serum calcium level in ovariectomized mouse at 0.1103 mmol/kg, ip once daily for 4 weeks; type: functional; summary of the method: as §2
Mus musculus [7] = test: Effect on femur ash weight in mouse at 0.1103 mmol/kg, po; type: functional; summary of the method: as §3
Mus musculus [8] = test: Effect on mineral content in ovariectomized mouse at 0.1103 mmol/kg, ip once daily for 4 weeks; type: functional; summary of the method: as §4
Mus musculus [9] = test: Effect on calcium level in ovariectomized mouse at 0.1103 mmol/kg, ip once daily for 4 weeks; type: functional; summary of the method: as §4
Mus musculus [10] = test: Effect on lung weight in mouse at 0.1103 mmol/kg, po; type: functional; summary of the method: as §3
Mus musculus [11] = test: Effect on phosphorus level in mouse at 0.110 mmol/kg, po; type: functional; summary of the method: as §3
Mus musculus [12] = test: Effect on serum ALP lavel in ovariectomized mouse at 0.1103 mmol/kg, ip once daily for 4 weeks; type: functional; summary of the method: as §2
Mus musculus [13] = test: Effect on serum phosphorous Concentration in mouse at 0.110 mmol/kg, po; type: functional
Summary of the method: (§5)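 Oral OVX Kuiming mouse model, dosed daily for 4 weeks at 110.3 × 10-3 mmol/kg in 0.5% CMC. Retro-orbital blood stood 30 min at room temperature and was spun at 3000 g for 20 min. Serum kept at -20 °C. Calcium read by o-methylphenolphthalein complexone, phosphorus by molybdenum blue, ALP by activity on disodium phenylphosphate substrate.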

Mus musculus [14] = test: Effect on dry weight of femurs in mouse at 0.1103 mmol/kg, po; type: functional, Femur; summary of the method: as §3
Mus musculus [15] = test: Effect on femur ash weight in ovariectomized mouse at 0.1103 mmol/kg, ip once daily for 4 weeks; type: functional; summary of the method: as §4
Mus musculus [16] = test: Effect on lung weight in ovariectomized mouse at 0.1103 mmol/kg, ip once daily for 4 weeks; type: functional; summary of the method: as §4
Mus musculus [17] = test: Increase in body weight in ovariectomized mouse at 0.1103 mmol/kg, ip once daily for 4 weeks; type: functional
Summary of the method: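 Female Kuiming mice (30.7 ± 3.1 g) underwent abdominal OVX; the sham group had abdominorotomy only. From day 5 after surgery, i.p. dosing once daily for 4 weeks at 110.3 × 10-3 mmol/kg in aqueous 0.5% CMC. Body weight was recorded on the day of the last administration.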

Mus musculus [18] = test: Effect on liver weight in ovariectomized mouse at 0.110 mmol/kg, ip once daily for 4 weeks; type: functional; summary of the method: as §4
Mus musculus [19] = test: Effect on spleen weight in mouse at 0.1103 mmol/kg, po; type: functional; summary of the method: as §3
Mus musculus [20] = test: Effect on serum calcium level in mouse at 0.1103 mmol/kg, po; type: functional; summary of the method: as §5
Mus musculus [21] = test: Effect on lenght of femur in mouse at 0.110 mmol/kg, po; type: functional; summary of the method: as §3
Mus musculus [22] = test: Effect on serum ALP level in mouse at 0.1103 mmol/kg, po; type: functional; summary of the method: as §5
Mus musculus [23] = test: Effect on femur length in ovariectomized mouse at 0.1103 mmol/kg, ip once daily for 4 weeks; type: functional; summary of the method: as §4
Mus musculus [24] = test: Effect on calcium level in mouse at 0.1103 mmol/kg, po; type: functional; summary of the method: as §3
Mus musculus [25] = test: Effect on spleen weight in ovariectomized mouse at 0.1103 mmol/kg, ip once daily for 4 weeks; type: functional; summary of the method: as §1
Mus musculus [26] = test: Effect on phosphorus level in ovariectomized mouse at 0.1103 mmol/kg, ip once daily for 4 weeks; type: functional; summary of the method: as §4
Mus musculus [27] = test: Effect on mineral content in mouse at 0.1103 mmol/kg, po; type: functional; summary of the method: as §3

SMILES	Activity (Mus musculus [1]) [mg]	Activity (Mus musculus [2]) [mmol/L]	Activity (Mus musculus [3]) [g]	Activity (Mus musculus [5]) [mg]	Activity (Mus musculus [6]) [mmol/L]	Activity (Mus musculus [7]) [mg]	Ratio (Mus musculus [8])	Activity (Mus musculus [9]) [%]	Activity (Mus musculus [10]) [mg]	Activity (Mus musculus [11]) [%]	Activity (Mus musculus [12]) [U/L]	Activity (Mus musculus [13]) [mmol/L]	Activity (Mus musculus [14]) [mg]	Activity (Mus musculus [15]) [mg]	Activity (Mus musculus [16]) [mg]	Activity (Mus musculus [17]) [g]	Activity (Mus musculus [18]) [g]	Activity (Mus musculus [23]) [cm]	Activity (Mus musculus [25]) [mg]	Activity (Mus musculus [26]) [%]	further results
C[C@]12CC[C@@H]3c4ccc(O)cc4CC[C@H]3[C@@H]1CC[C@@H]2OC(=O)CCC(=O)N[C@@H](CCCNC(=N)N)C(=O)NCC(=O)N[C@@H](CC(=O)O)C(=O)N[C@@H](Cc1ccccc1)C(=O)O ({Succinyl(O17-estradiol)}-RGDF-OH)	71.2	1.605	1.338	66	2.005	30	0.533	52.798	167	24.9	31.486	1.6	62.7	34.8	164	34.8	1.391	1.635	142	24.665	Activity (Mus musculus [4]): 38.2 mg; Activity (Mus musculus [19]): 142 mg; Activity (Mus musculus [20]): 2.04 mmol/L; Activity (Mus musculus [21]): 1.638 cm; Activity (Mus musculus [22]): 35.511 U/L; Activity (Mus musculus [24]): 51.903%
C[C@]12CC[C@@H]3c4ccc(O)cc4CC[C@H]3[C@@H]1CC[C@@H]2O [ESTRADIOL]	177.1	1.601	1.335	57.7	2.013	22.2		44.466	168	24.53	35.286	1.6	63.1	28.5	168	34.1	1.565	1.63	151	24.995	Activity (Mus musculus [19]): 141 mg; Activity (Mus musculus [20]): 2.02 mmol/L; Activity (Mus musculus [21]): 1.62 cm; Activity (Mus musculus [22]): 37.705 U/L; Activity (Mus musculus [24]): 41.729%
C[C@]12CC[C@@H]3c4ccc(O)cc4CC[C@H]3[C@@H]1CC[C@@H]2OC(=O)CCC(=O)N[C@@H](CCCNC(=N)N)C(=O)NCC(=O)N[C@@H](CC(=O)O)C(=O)N[C@@H](CO)C(=O)O ({Succinyl(O17-estradiol)}-RGDS-OH)	55.5	1.602	1.331	66.4	2.002	29.3	0.52	51.312	161	24.885	32.771	1.6	68.8	34.4	151	35.4	1.371	1.634	130	24.92	Ratio (Mus musculus [27]): 51.5%; Activity (Mus musculus [4]): 36.7 mg; Activity (Mus musculus [19]): 135 mg; Activity (Mus musculus [20]): 2.04 mmol/L; Activity (Mus musculus [21]): 1.654 cm; Activity (Mus musculus [22]): 35.4 U/L; Activity (Mus musculus [24]): 51.201%
CC(C)[C@H](NC(=O)[C@H](CC(=O)O)NC(=O)CNC(=O)[C@H](CCCNC(=N)N)NC(=O)CCC(=O)O[C@H]1CC[C@H]2[C@@H]3CCc4cc(O)ccc4[C@H]3CC[C@]12C)C(=O)O ({Succinyl(O17-estradiol)}-RGDV-OH)	69.4	1.605	1.34	62.6	2.005	33	0.625	53.078	167	24.879	31.057	1.61	68.2	35.8	167	34.5	1.353	1.655	143	24.867	Ratio (Mus musculus [27]): 52.5%; Activity (Mus musculus [4]): 50.7 mg; Activity (Mus musculus [19]): 133 mg; Activity (Mus musculus [20]): 2.03 mmol/L; Activity (Mus musculus [21]): 1.645 cm; Activity (Mus musculus [22]): 33.411 U/L; Activity (Mus musculus [24]): 52.003%
N=C(N)NCCC[C@H](N)C(=O)NCC(=O)N[C@@H](CC(=O)O)C(=O)N[C@@H](Cc1ccccc1)C(=O)O (H-RGDF-OH)	69.8	1.599		60	2.012		0.423	43.815			35.643			22.5	163	33.3	1.413	1.62	134	24.585	
